Source: PubChem BioAssay (The Scripps Research Institute Molecular Screening Center)
GPR7 antagonist: antagonists of human GPR7 (neuropeptides B/W receptor 1); actives 1.1% (n = 290,000); GPR7-expressing cells, fluorescence antagonist assay; inhibition, % at 4.4 µM; in the data active = inhibition above about 16%, passing the limit was not always enough;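 also: cells stimulated with the agonist NPW; 0% = agonist with vehicle and 100% = vehicle without agonist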
TAAR1 agonist: human TAAR1 agonism | Q96RJ0 | CHO RD-HGA16 TAAR1, Fluo-8 calcium fluorescence; vehicle wells 0%, saturating PEA agonist 100% | activation, % at 3 µM | actives 0.99% (n = 360,000) | AID 624467;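 active = activation above the mean activation of all test compounds in the run plus 3 SD, cut at about 38% in these data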
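Test system: RD-HGA16 (CHO) cells co-expressing Gα16 and hTAAR1; dosing: one-point dosing at 3 µM (nominal); timing: 17-24 h seeding, 75 min 37 °C dye, 30 min RT; signal: kinetic Fluo-8 calcium fluorescence; read-out basis: % activation relative to PEA EC100 response; controls: DMSO and PEA EC100; replicates: n 1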
CHO parental Ca: counter-screen for OX1R antagonists: effect in parental CHO cells | parental CHO-K1, ATP-induced calcium, Fluo-8 fluorescence | inhibition, % at 5.6 µM | actives 0.63% (n = 330,000) | AID 463079;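 active = inhibition above that plate's mean sample inhibition plus 3 SD, cut at about 26% in these data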;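 also: 0% = ATP-challenged DMSO wells and 100% = DMSO wells without ATP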
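Material: parental CHO cells / Compound: single nominal dose of 5.6 µM per compound / Signal: Fluo-8 fluorescence / Replicates: singlicate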
OX1R antag-1: blocks the human orexin 1 receptor; O43613; CHO/OX1R cells, Fluo-8 calcium fluorescence, orexin A; inhibition, % at 5 µM; actives 0.43% (n = 330,000); AID 434989;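 active = inhibition above its plate's threshold, mean inhibition of all tested compounds on the plate plus 3 SD, cut at about 37% in these data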;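 also: 0% = orexin A challenge wells and 100% = SB-334867-A antagonist wells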
Target sequence (O43613 whole entry, looked up): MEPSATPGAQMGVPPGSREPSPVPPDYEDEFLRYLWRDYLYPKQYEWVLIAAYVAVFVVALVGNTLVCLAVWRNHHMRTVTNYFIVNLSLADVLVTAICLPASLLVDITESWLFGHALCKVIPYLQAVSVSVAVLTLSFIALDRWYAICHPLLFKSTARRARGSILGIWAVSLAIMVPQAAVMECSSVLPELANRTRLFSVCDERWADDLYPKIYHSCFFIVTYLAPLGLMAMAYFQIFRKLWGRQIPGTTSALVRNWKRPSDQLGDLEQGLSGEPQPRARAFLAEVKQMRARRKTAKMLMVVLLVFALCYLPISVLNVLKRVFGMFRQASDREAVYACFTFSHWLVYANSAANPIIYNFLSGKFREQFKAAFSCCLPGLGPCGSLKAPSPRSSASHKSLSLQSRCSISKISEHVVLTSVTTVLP
OX1R antag-2: antagonists of human orexin 1 receptor (OX1R); OX1R-expressing cells, FRET antagonist read-out; actives 1.8% (n = 330,000); AID 485270; O43613; inhibition, % at 6.6 µM; in the data active = inhibition mostly above about 38%, no sharp cut-off; inactive = mostly below about 40%;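 also: 0% = agonist challenge alone and 100% = reference antagonist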
TAAR1 antag: antagonists of human TAAR1 | actives 1.5% (n = 360,000) | inhibition, % at 3 µM | CHO RD-HGA16 TAAR1, Fluo-8 calcium fluorescence, antagonist | Q96RJ0;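 active = inhibition above a per-plate cutoff, the mean inhibition of test compounds on that plate plus 3 SD, cut at about 49% in these data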;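 also: 0% = DMSO plus EC80 beta-PEA response and 100% = DMSO alone without agonist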
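Assay system: CHO-derived RD-HGA16 cells stably expressing human TAAR1 plus Gα16. Timing: 140 s kinetic read after compound, 140 s after agonist. Technique: kinetic Fluo-8 calcium fluorescence measurement. Measure: % inhibition of agonist calcium response.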
An asterisk follows results filed as active; . = no result shown. A selection: hits, their analogues and other compounds. The true share with any hit is near 4.6%.

SMILES	GPR7 antagonist	TAAR1 agonist	CHO parental Ca	OX1R antag-1	OX1R antag-2	TAAR1 antag
COCCn1c(SCC(=O)N2CCCCC2)nc2c(c1=O)SC(C)C2 (stereo unspecified)	-2	-1	100*	-21	15	7
Cc1cccc(Nc2ccc(C(=O)O)cc2[N+](=O)[O-])c1C	-10	0	-5	-8	16	-1
COC(=O)CNC(=O)CN(c1ccc(OC)cc1OC)S(=O)(=O)c1ccccc1	.	1	-13	7	2	2
O=C(NNC(=O)c1ccc([N+](=O)[O-])cc1)c1ccc(Br)cc1	-1	1	-5	2	15	-22
Cc1ccc(Nc2nc3nonc3[nH]c2=O)cc1Cl	1	5	28	20	43	-6
CC(C)CC(c1nnnn1CCc1ccccc1)N1CCN(C(=O)c2ccco2)CC1 (stereo unspecified)	4	10	-6	-23	12	-10
O=C(CCS(=O)(=O)c1ccccc1)Nc1ccc(-c2nc3ccccc3s2)cc1	-17	5	-6	-19	13	9
CCOC(=O)C1CCN(C(=O)COC(=O)CSc2ccc(C(N)=O)cc2[N+](=O)[O-])CC1	-10	0	-5	-11	55*	-1
O=C(CN1C(=O)CCC1=O)Nc1nc(-c2ccc(Oc3ccccc3)cc2)cs1	-4	16	-17	-1	14	2
CNc1ccc(S(=O)(=O)NC)cc1[N+](=O)[O-]	-13	6	2	-12	64	3
O=[N+]([O-])c1cc2c(c([N+](=O)[O-])c1)Nc1ccccc1O2	.	5	.	.	.	9
O=C(Nc1ccc(/C=C/c2nc3ccccc3o2)cc1)c1c(F)cccc1F	9	9	-20	-26	36	53*
CCOC(=O)C1=C(COC(=O)c2ccccc2OC)NC(=O)NC1C (stereo unspecified)	.	14	.	.	.	49*
O=C1NC[C@H](c2ccccc2)OC(=O)[C@@H](Cc2ccc(F)cc2)CC/C=C/C[C@@H]1CC(=O)N(CCO)Cc1ccccc1	.	18	-17	11	20	44
CSc1n[nH]c(-c2cccs2)n1	.	-1	.	.	.	4
C[C@H](O)[C@@H]1CN2CCc3ccc(-c4ccc5c(c4)OCO5)cc3[C@@H]2C[C@@H]1N(C)C(=O)NC1CCCCC1	.	-1	.	.	.	-21
N#CCN1C(=S)N=C(Nc2cccc(Cl)c2)C12CCCCC2	-18	12	47*	-11	43	-6
CCOC(=O)c1ccc(-c2ccc3c(=O)c4ccccc4n(C)c3c2)cc1F	-1	7	-3	8	66*	6
O=C(c1ccc([N+](=O)[O-])s1)N1CCN(c2ccccn2)CC1	4	0	1	-5	46*	6
CC(C)C1C(C#N)=C(N)Oc2n[nH]c(-c3ccc4ccccc4c3)c21 (stereo unspecified)	-8	22	34*	42	-4	32
O=C(CC1S/C(=N/N=C/c2c[nH]c3ccccc23)NC1=O)Nc1ccccc1 (stereo unspecified)	18*	5	7	1	14	18
CCN(CC(=O)NC)S(=O)(=O)c1ccc(Br)cc1	16*	4	4	-15	34	7
COc1ccc(/C=N/Nc2cn[nH]c(=O)c2Cl)cc1	1	41*	-3	-25	24	-4
COc1ccc(F)cc1-c1cc(NC=O)c2ncc(-c3cc(OC)c(OC)c(OC)c3)n2c1	.	48*	.	.	.	77*
O=C(c1ccccc1)N1N=C(c2cccs2)CC1c1ccccc1O (stereo unspecified)	-13	4	-4	-29	8	-10
SMILES	GPR7 antagonist	TAAR1 agonist	CHO parental Ca	OX1R antag-1	OX1R antag-2	TAAR1 antag
OC[C@H]1O[C@@H](c2nc(-c3cccc4ccccc34)no2)[C@H](O)[C@@H]1O	.	0	.	.	.	-3
CC1=NOC(=O)/C1=C\c1ccc(-c2ccc(Br)cc2)o1	-19	35	.	.	.	67*
CC1CCN(C(=O)c2ccccc2NS(=O)(=O)c2ccccc2)CC1	-5	0	-12	-21	50*	-10
CCOC(=O)c1ccc(NC(=O)C2C3C=CC(C3)C2C(=O)O)cc1 (stereo unspecified)	3	9	-5	6	1	2
O=C1CC[C@@H](C(=O)N2CSC[C@@H]2C(=O)Nc2cccc(C(F)(F)F)c2)N1	.	1	.	.	.	-6
CCOC(=O)C1=C(C(=O)OCC)C2N(Cc3ccc(Br)cc3)c3ccccc3[C@@]23C[C@@H](C(=O)OC)N(S(=O)(=O)c2ccc(OC)cc2)C3=N1 (stereo partly specified)	.	1	.	.	.	4
COc1cc(NC(=O)c2cccc3c(-c4cnn(C)c4)coc23)cc(OC)c1OC	.	15	.	.	.	54*
NC(=O)c1ccc(N2CCN(S(=O)(=O)c3ccccc3)CC2)c([N+](=O)[O-])c1	3	9	32	23	56	34
Oc1c(Br)cc(Br)cc1CNc1cccc2cccnc12	-6	4	-9	5	29*	-5
O=C1CCCN2N=C(SCC(=O)Nc3ccc(Cl)cc3)SC2=N1	9	39*	3	-20	20	-18
CN(Cc1ccc(Cl)cc1)C(C(=O)NC1CCCCC1)c1ccnc2ccccc12 (stereo unspecified)	.	-2	.	.	.	-1
Cc1cc(C)n2nc(/C(C#N)=C/c3ccccn3)c(C#N)c2n1	-6	2	43*	-9	28	4
O=C(c1nn2c(C(F)(F)F)cc(-c3ccccc3)nc2c1Cl)N1CCOCC1	-8	2	-14	-29	7	-18
Cc1ccccc1Cn1c(C)c(C(=O)N(C)Cc2ccc(F)cc2)sc1=O	.	2	.	.	.	22
COc1ccc(CC(=O)Nc2ccc(C(C)=O)cc2)cc1	25*	0	-4	-72	21	7
CCOc1cccc(C=NNc2nc(=O)cc(C(=O)OC)s2)c1O	.	2	.	.	.	10
CCOc1ccccc1NC(=O)CSc1nc2nc(-c3cccs3)cc(C(F)(F)F)c2c(=O)[nH]1	-8	-2	-18	-24	47*	-17
CCOc1ccccc1NC(=O)N1CCCc2ccccc21	2	-3	.	.	.	-30
Cn1c(Nc2ccc(Cl)cc2F)nc2cc(-c3ccccc3)sc2c1=O	.	2	.	.	.	38
O=C1CC(N2CCN(c3nc4ccccc4s3)CC2)C(=O)N1Cc1cccs1 (stereo unspecified)	20*	20	-21	-26	18	22
Cn1c(Oc2ccccc2NCc2cc(Br)ccc2O)cc(=O)n(C)c1=O	10	22	-19	-1	32	-8
COc1ccc(CCN2CC3=C(C2=O)C(c2ccccc2)NC(=O)N3C)cc1OC (stereo unspecified)	11	8	-13	-13	11	0
O=C(COC(=O)/C=C/c1ccccc1)Nc1ccc2c(c1)OCCO2	.	4	-12	-8	-1	-3
Cn1c(SCc2cccc([N+](=O)[O-])c2)nc2ccccc2c1=O	.	3	36*	68*	54*	24
